What all share (type): cell-based
In experiment [1] the target is T1, Retinoic acid receptor RXR-alpha (Homo sapiens) (UniProt P19793).
T1 sequence (whole entry): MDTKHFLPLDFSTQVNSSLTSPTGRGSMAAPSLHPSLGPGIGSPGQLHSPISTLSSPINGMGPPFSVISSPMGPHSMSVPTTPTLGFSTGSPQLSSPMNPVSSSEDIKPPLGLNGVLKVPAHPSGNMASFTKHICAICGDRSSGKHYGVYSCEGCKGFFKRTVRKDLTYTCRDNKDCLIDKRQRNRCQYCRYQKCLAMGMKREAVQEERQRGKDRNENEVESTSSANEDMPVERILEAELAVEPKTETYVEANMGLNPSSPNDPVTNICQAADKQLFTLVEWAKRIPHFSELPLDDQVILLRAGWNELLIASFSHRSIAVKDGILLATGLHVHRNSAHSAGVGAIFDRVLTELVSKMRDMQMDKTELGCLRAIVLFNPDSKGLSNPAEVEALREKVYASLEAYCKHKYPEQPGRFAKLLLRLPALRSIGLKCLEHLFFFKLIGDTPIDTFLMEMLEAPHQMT
The experiment in a line: Transactivation of human Gal4-fused RXRalpha LBD expressed in HEK293T cells after 12 to 14 hrs by dual-glo luciferase assay relative to bexarotene.

The target in experiment [2] is Retinoid X receptor (Homo sapiens) (UniProt P28702+P48443+P19793). The experiment in a line: Transactivation of RXR in human HepG2 cells assessed as induction of ABCA1 mRNA expression at 30 uM after 8 hrs by qRT-PCR analysis. The method in brief: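 HepG2 cells were treated and ABCA1 or ApoE mRNA levels measured. Results are given as mean fold induction versus 0.1% DMSO vehicle ± SEM, n = 3. Significance was set at p < 0.05, 0.01 or 0.001.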

For experiment [3], the target named is T2, Retinoic acid receptor RXR-beta (Homo sapiens) (UniProt P28702).
T2 sequence (whole entry): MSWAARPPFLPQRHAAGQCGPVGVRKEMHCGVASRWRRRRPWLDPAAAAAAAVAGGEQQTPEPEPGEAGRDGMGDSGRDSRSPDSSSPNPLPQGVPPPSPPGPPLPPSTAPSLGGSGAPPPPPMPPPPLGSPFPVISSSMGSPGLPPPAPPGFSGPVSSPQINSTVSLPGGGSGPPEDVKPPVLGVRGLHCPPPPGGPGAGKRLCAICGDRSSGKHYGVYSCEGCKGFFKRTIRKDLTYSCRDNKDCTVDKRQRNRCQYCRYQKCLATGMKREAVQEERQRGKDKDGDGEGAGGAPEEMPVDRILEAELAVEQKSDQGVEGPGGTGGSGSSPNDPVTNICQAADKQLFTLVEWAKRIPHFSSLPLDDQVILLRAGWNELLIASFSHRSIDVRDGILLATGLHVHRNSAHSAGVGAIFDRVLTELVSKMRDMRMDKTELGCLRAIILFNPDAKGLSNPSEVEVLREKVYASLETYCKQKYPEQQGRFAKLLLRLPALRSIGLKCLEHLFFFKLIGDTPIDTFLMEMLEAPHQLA
The experiment is described as follows: Transactivation of human Gal4-fused RXRbeta LBD expressed in HEK293T cells at 30 uM after 12 to 14 hrs by dual-glo luciferase assay. A digest of the protocol: (§1)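 Single-concentration selectivity profiling in Gal4-hybrid reporter gene assays in HEK293T cells. Each nuclear receptor construct (RAR, PPAR, LXR, FXR, CAR, VDR, PXR, RXR) was tested at 30 μM.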

The target in experiment [4] is T1, Retinoic acid receptor RXR-alpha (Homo sapiens). The experiment is described as follows: Transactivation of human Gal4-fused RXRalpha LBD expressed in HEK293T cells at 30 uM after 12 to 14 hrs by dual-glo luciferase assay. A digest of the protocol: as §1
For experiment [5], the target named is T3, Bile acid receptor (Homo sapiens) (UniProt Q96RI1).
T3 sequence (whole entry): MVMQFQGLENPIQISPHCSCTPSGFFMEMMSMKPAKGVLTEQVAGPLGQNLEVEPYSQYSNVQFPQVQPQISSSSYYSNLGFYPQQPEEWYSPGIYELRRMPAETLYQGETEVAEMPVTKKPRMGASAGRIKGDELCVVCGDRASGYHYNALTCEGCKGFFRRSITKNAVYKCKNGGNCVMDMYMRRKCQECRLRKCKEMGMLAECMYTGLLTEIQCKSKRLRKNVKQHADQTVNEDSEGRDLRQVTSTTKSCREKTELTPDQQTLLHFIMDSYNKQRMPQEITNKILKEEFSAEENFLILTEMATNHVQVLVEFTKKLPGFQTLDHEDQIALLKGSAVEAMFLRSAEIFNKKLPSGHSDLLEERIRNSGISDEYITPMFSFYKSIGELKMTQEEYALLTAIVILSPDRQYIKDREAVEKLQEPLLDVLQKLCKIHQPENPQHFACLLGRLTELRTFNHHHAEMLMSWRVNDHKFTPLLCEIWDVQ
The experiment is described as follows: Transactivation of human Gal4-fused FXR LBD expressed in HEK293T cells at 30 uM after 12 to 14 hrs by dual-glo luciferase assay. A digest of the protocol: as §1

For experiment [6], the target named is T4, Retinoic acid receptor gamma (Homo sapiens) (UniProt P13631).
T4 sequence (whole entry): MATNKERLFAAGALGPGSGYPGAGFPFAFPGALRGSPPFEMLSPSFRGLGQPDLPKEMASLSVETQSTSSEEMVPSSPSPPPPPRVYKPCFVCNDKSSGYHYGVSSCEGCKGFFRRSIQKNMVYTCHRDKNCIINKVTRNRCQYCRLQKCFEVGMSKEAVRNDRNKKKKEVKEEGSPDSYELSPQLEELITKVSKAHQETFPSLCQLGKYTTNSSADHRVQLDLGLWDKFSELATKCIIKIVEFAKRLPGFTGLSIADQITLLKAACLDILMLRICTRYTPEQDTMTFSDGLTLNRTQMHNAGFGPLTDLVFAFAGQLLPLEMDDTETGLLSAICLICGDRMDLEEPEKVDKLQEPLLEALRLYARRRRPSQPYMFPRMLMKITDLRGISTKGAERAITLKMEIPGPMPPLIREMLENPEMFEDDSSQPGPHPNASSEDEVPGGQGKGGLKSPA
The experiment is described as follows: Transactivation of human Gal4-fused RARgamma LBD expressed in HEK293T cells at 30 uM after 12 to 14 hrs by dual-glo luciferase assay. A digest of the protocol:
as §1

The source made the active and inactive calls. No cut-off for these calls is given here.

Drawing on ChEMBL document CHEMBL4145619, “Computer-Assisted Discovery of Retinoid X Receptor Modulating Natural Products and Isofunctional Mimetics” (J Med Chem, 2018), this text covers fold change (FC) and Activity for 1 molecule.

Chain of Retinoid X receptor (Homo sapiens) (P48443 whole entry, looked up, one chain of several): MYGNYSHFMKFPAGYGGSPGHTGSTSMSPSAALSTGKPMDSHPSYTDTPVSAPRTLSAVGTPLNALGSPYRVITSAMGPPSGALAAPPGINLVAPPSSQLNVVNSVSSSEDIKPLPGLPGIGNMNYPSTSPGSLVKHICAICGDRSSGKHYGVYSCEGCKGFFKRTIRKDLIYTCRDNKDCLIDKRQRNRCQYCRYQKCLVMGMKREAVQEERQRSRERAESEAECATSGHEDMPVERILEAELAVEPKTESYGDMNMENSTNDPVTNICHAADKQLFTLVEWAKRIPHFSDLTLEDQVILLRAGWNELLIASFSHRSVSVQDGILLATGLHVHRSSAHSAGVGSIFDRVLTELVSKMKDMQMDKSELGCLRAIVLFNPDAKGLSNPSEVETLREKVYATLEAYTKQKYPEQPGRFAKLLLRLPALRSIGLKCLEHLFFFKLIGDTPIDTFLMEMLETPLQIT

In experiment [1], `CC1=C2[C@H](/C=C(\C)C(=O)O)CC[C@@H](C)[C@H]2CC1` [VALERENIC ACID] came in with a fold change (FC) of 9. Further, the outcome in experiment [2], in experiment [3] and in experiment [4] was Active. The outcome in experiment [5] and in experiment [6] was inactive.
